pIC50: −log10 of the molar value. Blank lines part the entries; values can stand above or below the compound they belong to. Activity calls are given as the source filed them. No cut-off for these calls is given here.
Assays:
[1] = Clearance in CD1 mouse at 5 mg/kg, iv or 30 mg/kg, po; format: ADME, organism-based; conditions: in vivo
In short: (§1)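 iv: mouse 5, rat 2, dog 3, monkey 2 mg/kg in 10% dimethylacetamide/23% water/67% PEG 400. po: mouse 30, rat 10, monkey 10 mg/kg in 0.1% Tween-80/0.5% CMC in water; dog 10 mg/kg in the iv vehicle. Plasma sampled at various time points for drug levels. Half-life is terminal.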

Cytochrome P450 2D6 = Cytochrome P450 2D6 (Homo sapiens, UniProt P10635); assay: Inhibition of CYP2D6; format: ADME
Mus musculus [2] = assay: Ex vivo inhibition of 11beta-HSD1 in high fat diet-fed C57BL/6 mouse inguinal fat at 5 mg/kg, po measured at 8 hrs by ELISA; format: functional; conditions: C57BL/6, 8 h
Glucocorticoid receptor = target: T1, Glucocorticoid receptor (Homo sapiens, UniProt P04150); assay: Inhibition of glucocorticoid receptor
T1 sequence (P04150 whole entry): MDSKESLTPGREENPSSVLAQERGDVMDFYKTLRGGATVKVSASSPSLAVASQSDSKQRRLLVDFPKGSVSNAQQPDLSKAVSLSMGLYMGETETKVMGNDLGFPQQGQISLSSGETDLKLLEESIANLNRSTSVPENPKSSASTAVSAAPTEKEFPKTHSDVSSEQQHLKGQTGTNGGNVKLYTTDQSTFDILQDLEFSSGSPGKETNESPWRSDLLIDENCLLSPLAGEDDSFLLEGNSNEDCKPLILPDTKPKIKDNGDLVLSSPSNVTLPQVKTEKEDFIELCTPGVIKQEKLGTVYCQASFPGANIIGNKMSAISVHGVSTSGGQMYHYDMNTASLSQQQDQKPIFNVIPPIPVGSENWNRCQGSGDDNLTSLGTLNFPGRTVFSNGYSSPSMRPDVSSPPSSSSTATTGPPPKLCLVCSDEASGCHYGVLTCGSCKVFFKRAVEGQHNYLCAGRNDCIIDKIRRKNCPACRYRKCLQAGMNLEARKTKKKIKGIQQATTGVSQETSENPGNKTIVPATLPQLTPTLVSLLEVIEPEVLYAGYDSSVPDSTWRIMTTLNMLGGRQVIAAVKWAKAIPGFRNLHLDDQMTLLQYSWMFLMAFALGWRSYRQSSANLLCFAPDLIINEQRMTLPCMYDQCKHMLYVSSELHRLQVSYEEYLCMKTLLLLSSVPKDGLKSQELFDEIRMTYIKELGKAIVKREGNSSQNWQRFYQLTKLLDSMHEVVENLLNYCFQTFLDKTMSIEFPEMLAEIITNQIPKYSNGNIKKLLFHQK

[3] = Bioavailability in Beagle dog at 3 mg/kg, iv or 10 mg/kg, po; conditions: in vivo
Mus musculus [4] = assay: Ex vivo inhibition of 11beta-HSD1 in high fat diet-fed C57BL/6 mouse inguinal fat at 50 mg/kg, po measured at 4 hrs by ELISA; format: functional; conditions: C57BL/6, 4 h
Mus musculus [5] = assay: Ex vivo inhibition of 11beta-HSD1 in high fat diet-fed C57BL/6 mouse inguinal fat at 5 mg/kg, po measured at 4 hrs by ELISA; format: functional; conditions: C57BL/6, 4 h
Mus musculus [6] = assay: Antidiabetic activity in diet-induced obese mouse assessed as decrease in plasma insulin level at 25 to 50 mg/kg, po administered via gavage BID for 13 days measured after day 13 by glucose tolerance test; format: functional, organism-based
In short: (§2)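 Male C57BL/6 mice on high-fat diet from 3 weeks of age for 12 weeks (DIO), grouped n = 11-12 by pretreatment glucose and body weight. Oral gavage 25 or 50 mg/kg b.i.d. (half dose morning, half afternoon) or vehicle (0.1% Tween-80, 0.5% CMC in water) for 13-14 days. Fed blood glucose by glucose meter, plasma insulin by radioimmunoassay, body weight at study end.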

[7] = target: T2, 11-beta-hydroxysteroid dehydrogenase type 2 (Homo sapiens, UniProt P80365); assay: Inhibition of 11beta-HSD2
T2 sequence (P80365 whole entry): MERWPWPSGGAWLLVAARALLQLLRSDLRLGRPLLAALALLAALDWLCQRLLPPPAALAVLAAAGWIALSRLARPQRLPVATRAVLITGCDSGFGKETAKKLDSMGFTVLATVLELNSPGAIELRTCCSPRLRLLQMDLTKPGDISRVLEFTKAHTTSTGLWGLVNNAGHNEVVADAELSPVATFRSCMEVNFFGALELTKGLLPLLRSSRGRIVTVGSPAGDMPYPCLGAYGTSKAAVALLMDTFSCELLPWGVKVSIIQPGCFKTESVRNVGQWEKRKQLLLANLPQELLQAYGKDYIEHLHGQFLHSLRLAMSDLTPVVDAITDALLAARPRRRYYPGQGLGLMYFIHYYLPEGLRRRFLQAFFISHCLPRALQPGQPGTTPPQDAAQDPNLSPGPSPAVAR

Mus musculus [8] = assay: Antidiabetic activity in diet-induced obese mouse assessed as mild improvement of glucose tolerance at 25 to 50 mg/kg, po BID for 13 days measured on day 14 after 12 hrs of fasting by glucose tolerance test
Cytochrome P450 3A4 = Cytochrome P450 3A4 (Homo sapiens, UniProt P08684); assay: Inhibition of CYP3A4; format: ADME
Cytochrome P450 2C9 = Cytochrome P450 2C9 (Homo sapiens, UniProt P11712); assay: Inhibition of CYP2C9; format: ADME
[9] = Metabolic stability in liver microsomes; format: ADME, Microsome
Mus musculus [10] = assay: Ex vivo inhibition of 11beta-HSD1 in high fat diet-fed C57BL/6 mouse inguinal fat at 15 mg/kg, po measured at 8 hrs by ELISA; format: functional; conditions: C57BL/6, 8 h
[11] = Terminal half life in cynomolgus monkey at 2 mg/kg, iv or 10 mg/kg, po; conditions: in vivo, read-out: beta t1/2 (converted)
[12] = Clearance in Sprague-Dawley rat at 2 mg/kg, iv or 10 mg/kg, po; conditions: in vivo
[13] = Volume of distribution at steady state in Beagle dog at 3 mg/kg, iv or 10 mg/kg, po; conditions: in vivo, read-out: Vdss
Mus musculus [14] = assay: Ex vivo inhibition of 11beta-HSD1 in high fat diet-fed C57BL/6 mouse inguinal fat at 50 mg/kg, po measured at 8 hrs by ELISA; format: functional; conditions: C57BL/6, 8 h
[15] = Terminal half life in Sprague-Dawley rat at 2 mg/kg, iv or 10 mg/kg, po; conditions: in vivo, read-out: beta t1/2 (converted)
Cytochrome P450 2C19 = Cytochrome P450 2C19 (Homo sapiens, UniProt P33261); assay: Inhibition of CYP2C19; format: ADME
[16] = Terminal half life in Beagle dog at 3 mg/kg, iv or 10 mg/kg, po; conditions: in vivo, read-out: beta t1/2 (converted)
[17] = Clearance in Beagle dog at 3 mg/kg, iv or 10 mg/kg, po; conditions: in vivo
[18] = Volume of distribution at steady state in cynomolgus monkey at 2 mg/kg, iv or 10 mg/kg, po; conditions: in vivo, read-out: Vdss
[19] = Bioavailability in CD1 mouse at 5 mg/kg, iv or 30 mg/kg, po; format: ADME, organism-based; conditions: in vivo; in short: as §1
[20] = Terminal half life in CD1 mouse at 5 mg/kg, iv or 30 mg/kg, po; format: ADME, organism-based; conditions: in vivo, read-out: beta t1/2 (converted); in short: as §1
Cytochrome P450 1A2 = target: T3, Cytochrome P450 1A2 (Homo sapiens, UniProt P05177); assay: Inhibition of CYP1A2; format: ADME
T3 sequence (P05177 whole entry): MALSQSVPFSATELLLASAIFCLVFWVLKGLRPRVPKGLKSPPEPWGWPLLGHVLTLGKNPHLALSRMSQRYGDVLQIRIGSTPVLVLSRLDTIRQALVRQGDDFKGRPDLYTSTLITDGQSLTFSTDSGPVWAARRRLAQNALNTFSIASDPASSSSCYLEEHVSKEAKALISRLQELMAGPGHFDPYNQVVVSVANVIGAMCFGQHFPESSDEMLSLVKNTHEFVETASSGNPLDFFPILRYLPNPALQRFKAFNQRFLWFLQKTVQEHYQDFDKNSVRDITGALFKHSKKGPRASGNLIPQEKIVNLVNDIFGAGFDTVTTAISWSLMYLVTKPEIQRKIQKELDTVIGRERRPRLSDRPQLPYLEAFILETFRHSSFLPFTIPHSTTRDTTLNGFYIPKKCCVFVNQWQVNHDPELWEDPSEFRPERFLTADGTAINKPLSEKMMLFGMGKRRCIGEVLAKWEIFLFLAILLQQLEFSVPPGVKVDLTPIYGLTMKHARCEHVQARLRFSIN

Mus musculus [21] = assay: Antiobesity activity in po dosed diet-induced obese mouse assessed as decrease in body weight administered via gavage BID for 13 days measured after day 13; format: functional, organism-based; in short: as §2
Mus musculus [22] = assay: Antidiabetic activity in diet-induced obese mouse assessed as decrease in fed blood glucose level at 25 to 50 mg/kg, po administered via gavage BID for 13 days measured after day 13 by glucose tolerance test; format: functional, organism-based; in short: as §2
[23] = Bioavailability in cynomolgus monkey at 2 mg/kg, iv or 10 mg/kg, po; conditions: in vivo
[24] = Bioavailability in Sprague-Dawley rat at 2 mg/kg, iv or 10 mg/kg, po; conditions: in vivo
[25] = Volume of distribution at steady state in CD1 mouse at 5 mg/kg, iv or 30 mg/kg, po; format: ADME, organism-based; conditions: in vivo, read-out: Vdss; in short: as §1
Mus musculus [26] = assay: Ex vivo inhibition of 11beta-HSD1 in high fat diet-fed C57BL/6 mouse inguinal fat at 15 mg/kg, po measured at 4 hrs by ELISA; format: functional; conditions: C57BL/6, 4 h
[27] = Clearance in cynomolgus monkey at 2 mg/kg, iv or 10 mg/kg, po; conditions: in vivo
Mus musculus [28] = assay: Antidiabetic activity in diet-induced obese mouse assessed as decrease in fed blood glucose level at 5 mg/kg administered QD via high fat-diet for 13 days measured after day 13 by glucose tolerance test; format: functional, organism-based; parameters: dose 5 mg/kg
In short: (§3)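 DIO male C57BL/6 mice (12 weeks high-fat diet), n = 11-12 per group. Rosiglitazone given in the high-fat chow at ~5 mg/kg/day for 13 or 14 days. Fed blood glucose by glucose meter and plasma insulin by radioimmunoassay before and at end of treatment. Body weight taken at end of treatment.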

Mus musculus [29] = assay: Antidiabetic activity in diet-induced obese mouse assessed as decrease in plasma insulin level at 5 mg/kg administered QD via high fat-diet for 13 days measured after day 13 by glucose tolerance test; format: functional, organism-based; parameters: dose 5 mg/kg; in short: as §3
Mus musculus [30] = assay: Antidiabetic activity in diet-induced obese mouse assessed as improvement of glucose tolerance at 5 mg/kg, QD for 13 days measured on day 14 after 12 hrs of fasting by glucose tolerance test
Mus musculus [31] = assay: Antiobesity activity in diet-induced obese mouse assessed as decrease in body weight at 5 mg/kg administered QD via high fat-diet for 13 days measured after day 13; format: functional, organism-based; parameters: dose 5 mg/kg; in short: as §3
Rattus norvegicus [32] = assay: Metabolic epimerization in Sprague-Dawley rat assessed as formation of [R]-2-((1S,2S,4R)-bicyclo[2.2.1]heptan-2-ylamino)-5-5iospropylthiazol-4(5H)-one at 10 mg/kg up to 24 hrs by LC-MS/MS analysis; conditions: in vivo
Rattus norvegicus [33] = assay: Metabolic epimerization in Sprague-Dawley rat assessed as formation of [R]-2-((1S,2S,4R)-bicyclo[2.2.1]heptan-2-ylamino)-5-5iospropylthiazol-4(5H)-one at 10 mg/kg, po up to 24 hrs by LC-MS/MS analysis; format: ADME, organism-based; parameters: dose 10 mg/kg, route oral; conditions: in vivo
In short: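 Sprague-Dawley rats (n = 2/group) dosed orally at 10 mg/kg. Plasma taken predose and at intervals up to 24 h. Diastereomers separated by HPLC, quantified by positive-ion ESI MS/MS with single ion monitoring. AUC ratio of epimer to parent calculated.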

Sequence of Cytochrome P450 2C19 (P33261 whole entry): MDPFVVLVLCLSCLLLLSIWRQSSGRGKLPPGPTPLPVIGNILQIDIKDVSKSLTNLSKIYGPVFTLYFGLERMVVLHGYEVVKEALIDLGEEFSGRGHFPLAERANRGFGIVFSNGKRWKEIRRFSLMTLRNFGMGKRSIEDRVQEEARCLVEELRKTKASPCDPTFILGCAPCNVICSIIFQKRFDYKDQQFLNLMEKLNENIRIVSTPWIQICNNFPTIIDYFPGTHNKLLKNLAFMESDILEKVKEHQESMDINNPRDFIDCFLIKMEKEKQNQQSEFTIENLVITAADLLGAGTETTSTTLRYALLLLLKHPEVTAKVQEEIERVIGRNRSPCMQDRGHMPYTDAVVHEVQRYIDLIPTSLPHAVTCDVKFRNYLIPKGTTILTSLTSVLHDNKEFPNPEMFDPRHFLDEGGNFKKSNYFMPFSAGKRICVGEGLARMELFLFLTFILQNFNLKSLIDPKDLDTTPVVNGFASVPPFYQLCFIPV
Sequence of Cytochrome P450 2D6 (P10635 whole entry): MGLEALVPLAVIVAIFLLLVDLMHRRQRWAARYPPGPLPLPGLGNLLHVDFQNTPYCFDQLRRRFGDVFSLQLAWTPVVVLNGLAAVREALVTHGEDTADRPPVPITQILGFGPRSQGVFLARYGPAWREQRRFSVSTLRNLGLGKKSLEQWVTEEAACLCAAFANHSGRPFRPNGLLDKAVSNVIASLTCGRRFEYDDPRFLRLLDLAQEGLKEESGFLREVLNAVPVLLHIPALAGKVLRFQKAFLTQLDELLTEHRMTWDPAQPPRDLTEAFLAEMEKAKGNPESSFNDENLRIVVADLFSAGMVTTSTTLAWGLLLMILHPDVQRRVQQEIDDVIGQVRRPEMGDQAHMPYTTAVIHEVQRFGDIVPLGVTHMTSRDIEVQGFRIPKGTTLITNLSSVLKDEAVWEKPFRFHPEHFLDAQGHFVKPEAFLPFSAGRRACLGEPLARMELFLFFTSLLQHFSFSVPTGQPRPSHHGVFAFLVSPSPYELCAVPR
Sequence of Cytochrome P450 3A4 (P08684 whole entry): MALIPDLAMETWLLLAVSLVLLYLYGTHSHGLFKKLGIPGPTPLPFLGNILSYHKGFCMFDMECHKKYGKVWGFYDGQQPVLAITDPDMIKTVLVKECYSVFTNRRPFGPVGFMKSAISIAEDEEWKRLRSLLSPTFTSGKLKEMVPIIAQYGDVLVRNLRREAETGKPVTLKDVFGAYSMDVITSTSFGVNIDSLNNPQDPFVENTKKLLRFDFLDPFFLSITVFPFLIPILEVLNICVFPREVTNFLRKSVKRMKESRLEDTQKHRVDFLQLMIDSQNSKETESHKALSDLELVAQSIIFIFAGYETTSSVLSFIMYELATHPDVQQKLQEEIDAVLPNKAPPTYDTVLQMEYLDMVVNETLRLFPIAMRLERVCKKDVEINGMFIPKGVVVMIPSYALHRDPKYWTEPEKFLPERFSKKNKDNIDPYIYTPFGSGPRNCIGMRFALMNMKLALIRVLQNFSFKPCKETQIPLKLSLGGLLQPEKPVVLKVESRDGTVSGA
Sequence of Cytochrome P450 2C9 (P11712 whole entry): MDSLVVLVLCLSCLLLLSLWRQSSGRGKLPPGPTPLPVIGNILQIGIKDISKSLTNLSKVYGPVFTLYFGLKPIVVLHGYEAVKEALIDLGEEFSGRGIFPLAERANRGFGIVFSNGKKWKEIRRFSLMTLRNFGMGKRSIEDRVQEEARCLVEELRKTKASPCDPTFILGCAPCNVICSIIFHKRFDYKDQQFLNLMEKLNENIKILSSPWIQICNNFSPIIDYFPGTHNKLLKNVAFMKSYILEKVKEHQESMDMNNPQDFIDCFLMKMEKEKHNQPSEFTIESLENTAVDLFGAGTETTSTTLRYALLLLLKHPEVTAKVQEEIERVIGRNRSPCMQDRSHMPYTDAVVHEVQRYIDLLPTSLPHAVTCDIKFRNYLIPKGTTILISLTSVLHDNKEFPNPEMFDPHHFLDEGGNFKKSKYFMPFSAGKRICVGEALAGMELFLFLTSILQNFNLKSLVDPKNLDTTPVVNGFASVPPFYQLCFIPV

clearance [1]: 52.7 mL/min/kg
pIC50 (Cytochrome P450 2D6): < 4.82
pIC50 (Glucocorticoid receptor): < 5.00
bioavailability [3]: 50%
pIC50 [7]: < 5.00
pIC50 (Cytochrome P450 3A4): < 4.82
pIC50 (Cytochrome P450 2C9): < 4.82
Km [9]: > 100 µM
half-life [11]: 0.6 h
clearance [12]: 22.7 mL/min/kg
Vd [13]: 1.02 L/kg
half-life [15]: 41.5 h
pIC50 (Cytochrome P450 2C19): < 4.82
half-life [16]: 8.1 h
clearance [17]: 15.7 mL/min/kg
Vd [18]: 0.98 L/kg
bioavailability [19]: 54%
half-life [20]: 15.6 h
pIC50 (Cytochrome P450 1A2): < 4.82
bioavailability [23]: 7%
bioavailability [24]: 34%
Vd [25]: 1 L/kg
clearance [27]: 31.5 mL/min/kg
Compound: CC(C)[C@]1(C)SC(N[C@H]2C[C@@H]3CC[C@H]2C3)=NC1=O
inhibition in vivo at 5 mg/kg (Mus musculus [2]): 10%
inhibition in vivo at 50 mg/kg (Mus musculus [4]): 47%
inhibition in vivo at 5 mg/kg (Mus musculus [5]): 33%
inhibition (Mus musculus [6]): Active
Activity (Mus musculus [8]): Active
inhibition in vivo at 15 mg/kg (Mus musculus [10]): 36%
inhibition in vivo at 50 mg/kg (Mus musculus [14]): 39%
inhibition (Mus musculus [21]): Dose-dependent effect
inhibition (Mus musculus [22]): Active
inhibition in vivo at 15 mg/kg (Mus musculus [26]): 55%

Compound: CN(CCOc1ccc(CC2SC(=O)NC2=O)cc1)c1ccccn1 (centres undefined)
inhibition (Mus musculus [28]): Active
inhibition (Mus musculus [29]): Active
Activity (Mus musculus [30]): inactive
inhibition (Mus musculus [31]): inactive

Activity (Rattus norvegicus [32]): 39%
Activity (Rattus norvegicus [33]): 39%
Compound: CC(C)[C@@H]1SC(N[C@H]2C[C@@H]3CC[C@H]2C3)=NC1=O

Source: ChEMBL document CHEMBL1155526, “Discovery of a potent, orally active 11beta-hydroxysteroid dehydrogenase type 1 inhibitor for clinical study: identification of (S)-2-((1S,2S,4R)-bicyclo[2.2.1]heptan-2-ylamino)-5-isopropyl-5-methylthiazol-4(5H)-one (AMG 221)” (J Med Chem, 2010)
